ChEMBL document CHEMBL3621129, “Investigation on the ZBG-functionality of phenyl-4-yl-acrylohydroxamic acid derivatives as histone deacetylase inhibitors” (Bioorg Med Chem Lett, 2015)

How the values were obtained:
HCT-116 = assay: cells; type: functional, cell-based; conditions: Homo sapiens, HCT-116, 72 h
Histone deacetylase 2 = Histone deacetylase 2 (Homo sapiens, UniProt Q92769); assay: Inhibition of human HDAC2 after 40 mins by fluorescence analysis
cells [1] = type: functional, cell-based; conditions: Homo sapiens, NCI-H460, 72 h
cells [2] = type: functional, cell-based; conditions: Homo sapiens, NB-4, 72 h
[3] = tested on: IGROV-1/Pt1 (Homo sapiens); assay: Growth inhibition of human IGROV1/Pt1 cells after 72 hrs; conditions: IGROV-1/Pt1, 72 h
IGROV-1 = assay: Growth inhibition of human IGROV1 cells after 72 hrs; type: functional, cell-based; conditions: IGROV-1, 72 h
Outline: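 Cells exposed to compound for 72 h. Growth inhibition read by cell counting. IC50 (concentration giving 50% inhibition of cell growth) taken from dose–response curves. Values are means ± SD of three independent experiments.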

Histone deacetylase 1 = Histone deacetylase 1 (Homo sapiens, UniProt Q13547); assay: Inhibition of HDAC1 (unknown origin)
Histone deacetylase 1, sequence (Q13547 whole entry): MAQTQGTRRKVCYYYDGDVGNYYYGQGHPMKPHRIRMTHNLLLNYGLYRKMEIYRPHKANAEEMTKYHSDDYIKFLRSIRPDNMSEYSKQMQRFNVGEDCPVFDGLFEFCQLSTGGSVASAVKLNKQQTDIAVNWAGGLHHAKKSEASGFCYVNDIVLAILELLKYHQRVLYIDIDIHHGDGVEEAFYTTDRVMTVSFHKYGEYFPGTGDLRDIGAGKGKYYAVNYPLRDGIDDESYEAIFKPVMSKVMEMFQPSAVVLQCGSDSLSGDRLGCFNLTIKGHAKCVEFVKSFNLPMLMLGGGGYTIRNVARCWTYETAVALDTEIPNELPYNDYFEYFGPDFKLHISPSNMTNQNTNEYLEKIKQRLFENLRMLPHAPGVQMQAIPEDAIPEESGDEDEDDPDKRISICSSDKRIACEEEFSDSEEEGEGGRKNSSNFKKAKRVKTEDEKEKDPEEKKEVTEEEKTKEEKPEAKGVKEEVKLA

[4] = biological target: T1, Protein deacetylase HDAC6 (Homo sapiens, UniProt Q9UBN7); assay: Inhibition of HDAC6 (unknown origin)
T1 sequence (Q9UBN7 whole entry): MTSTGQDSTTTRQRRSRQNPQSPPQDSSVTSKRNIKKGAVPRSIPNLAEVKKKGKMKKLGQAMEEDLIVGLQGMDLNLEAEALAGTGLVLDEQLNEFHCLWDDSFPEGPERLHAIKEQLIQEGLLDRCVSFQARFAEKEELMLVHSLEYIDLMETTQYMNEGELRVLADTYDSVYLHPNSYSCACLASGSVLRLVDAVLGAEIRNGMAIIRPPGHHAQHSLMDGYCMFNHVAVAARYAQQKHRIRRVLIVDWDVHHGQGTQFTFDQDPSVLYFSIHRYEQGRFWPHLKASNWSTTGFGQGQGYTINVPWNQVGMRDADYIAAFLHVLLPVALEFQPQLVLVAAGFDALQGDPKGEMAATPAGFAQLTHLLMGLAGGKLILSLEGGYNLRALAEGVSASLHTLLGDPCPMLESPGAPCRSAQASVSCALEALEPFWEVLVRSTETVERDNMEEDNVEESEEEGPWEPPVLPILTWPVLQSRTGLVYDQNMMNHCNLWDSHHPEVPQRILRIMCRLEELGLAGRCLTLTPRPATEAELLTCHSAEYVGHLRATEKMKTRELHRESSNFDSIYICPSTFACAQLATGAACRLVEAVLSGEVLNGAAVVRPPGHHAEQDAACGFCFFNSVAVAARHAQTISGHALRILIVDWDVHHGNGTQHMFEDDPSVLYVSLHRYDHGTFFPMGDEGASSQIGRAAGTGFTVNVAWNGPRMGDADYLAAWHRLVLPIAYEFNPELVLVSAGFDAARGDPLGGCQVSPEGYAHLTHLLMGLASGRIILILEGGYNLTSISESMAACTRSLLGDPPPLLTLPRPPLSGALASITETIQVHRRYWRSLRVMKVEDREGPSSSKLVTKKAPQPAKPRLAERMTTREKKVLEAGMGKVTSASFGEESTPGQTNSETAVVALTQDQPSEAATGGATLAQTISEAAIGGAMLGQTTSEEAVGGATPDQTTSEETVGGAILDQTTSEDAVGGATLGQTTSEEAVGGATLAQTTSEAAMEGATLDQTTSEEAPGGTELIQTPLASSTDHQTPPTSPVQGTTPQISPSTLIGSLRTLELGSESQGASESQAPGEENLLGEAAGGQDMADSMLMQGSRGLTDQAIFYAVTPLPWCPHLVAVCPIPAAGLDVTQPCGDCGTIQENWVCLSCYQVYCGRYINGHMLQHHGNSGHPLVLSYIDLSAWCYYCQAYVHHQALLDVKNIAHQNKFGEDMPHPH

Histone deacetylase 2, sequence (Q92769 whole entry): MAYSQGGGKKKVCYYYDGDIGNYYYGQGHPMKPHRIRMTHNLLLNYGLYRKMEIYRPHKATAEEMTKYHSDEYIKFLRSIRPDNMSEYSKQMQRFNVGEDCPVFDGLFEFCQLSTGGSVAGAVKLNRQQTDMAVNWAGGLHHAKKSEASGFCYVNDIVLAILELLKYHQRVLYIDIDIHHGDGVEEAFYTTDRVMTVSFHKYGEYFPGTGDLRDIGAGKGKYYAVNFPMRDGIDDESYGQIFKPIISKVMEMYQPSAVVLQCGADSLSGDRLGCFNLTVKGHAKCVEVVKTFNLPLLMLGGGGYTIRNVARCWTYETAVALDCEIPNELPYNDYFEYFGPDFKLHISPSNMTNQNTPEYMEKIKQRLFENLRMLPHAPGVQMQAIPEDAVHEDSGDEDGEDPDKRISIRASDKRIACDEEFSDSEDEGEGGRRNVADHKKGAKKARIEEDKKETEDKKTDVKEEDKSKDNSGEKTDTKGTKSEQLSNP

Compound | IC50 (HCT-116) [µM] | IC50 (Histone deacetylase 2) [µM] | IC50 (cells [1]) [µM] | IC50 (cells [2]) [µM] | IC50 [3] [µM] | IC50 (IGROV-1) [µM] | IC50 (Histone deacetylase 1) [µM] | IC50 [4] [µM]
O=C(O)/C=C/c1ccc(-c2ccccc2)cc1 | > 20 | > 5 | > 20 | > 10 | – | – | – | –
NNC(=O)/C=C/c1ccc(-c2ccccc2)cc1 | 11.9 | > 5 | > 20 | 7.1 | 25.1 | 7.6 | – | –
NNC(=O)N/C=C/c1ccc(-c2ccccc2)cc1 | 16.4 | > 5 | > 20 | 9.8 | 26.7 | 14.5 | – | –
O=C(NO)N/C=C/c1ccc(-c2ccccc2)cc1 | 4 | 1.05 | 9.5 | 1.96 | 6.7 | 3.5 | 1.31 | 1.05
O=C(N/C=C/c1ccc(-c2ccccc2)cc1)NOCc1ccccc1 | 40 | > 5 | > 20 | > 20 | > 50 | 40 | – | –
CC(=O)SCC(=O)/C=C/c1ccc(-c2ccccc2)cc1 | 14 | > 5 | > 20 | > 20 | 18.7 | 26.4 | – | –
N#CSC/C=C/c1ccc(-c2ccccc2)cc1 | 12.6 | > 5 | 9.4 | > 20 | 58.1 | 3.8 | – | –
O=C1/C(=C/c2ccc(-c3ccccc3)cc2)CCN1O | > 20 | > 5 | > 20 | > 20 | > 60 | > 60 | – | –
O=C(/C=C/c1ccc(-c2ccccc2)cc1)NO | – | – | 5.4 | 0.9 | 4 | – | – | –
O=C(CCCCCCC(=O)Nc1ccccc1)NO [VORINOSTAT] | – | – | – | – | 2.2 | – | – | –
